In ChEMBL document CHEMBL1138778, “Effects of altering the electronics of 2-methoxyestradiol on cell proliferation, on cytotoxicity in human cancer cell cultures, and on tubulin polymerization” (J Med Chem, 2004) one finds GI50 and IC50 data, which are given here for six compounds.

Where only a bound is given, the exact number is not on record here.

Test [1] deals with UACC-62. The test is described as follows: Growth inhibitory concentration against human melanoma UACC-62 cancer cell line. The class given is functional. An outline of the steps: (§1)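 Human cancer cell line antiproliferative screen, compounds tested over 10^-4 to 10^-8 M. GI50 is the concentration giving 50% growth inhibition of the individual cell line. GI50 values outside the tested range were set to the range limits (10^-8 or 10^-4 M) when averaging across all lines tested to give the mean graph midpoint.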

The target of a further test is Tubulin beta chain (Bos taurus, UniProt Q6B856). Description: Inhibitory concentration against bovine brain tubulin polymerization. The test is classed as functional. The procedure, abridged: (§2)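 Bovine brain tubulin, 1.2 mg/mL (12 μM), was preincubated with a range of compound concentrations and then chilled on ice. GTP was added and assembly followed by turbidity at 350 nm for 20 min at 26 °C. IC50 is the concentration halving assembly at 20 min, from at least two independent assays.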

Test [2] relates to DU-145. Description: Growth inhibitory concentration against human prostate DU-145 cancer cell line. The class given is functional. An outline of the steps:
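Human cancer cell line screen across 10^-4 to 10^-8 M compound. GI50 is the concentration giving 50% growth inhibition of the individual cell line. GI50 values below or above the tested range were taken as 10^-8 M or 10^-4 M.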

The subject of a further test is HCT-116. The test is described as follows: Growth inhibitory concentration against human colon cancer HCT116 cell line. The class given is functional. The procedure, abridged: (§3)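 Screen over 10^-4 to 10^-8 M in a human cancer cell line panel. GI50 is the concentration giving 50% growth inhibition of the individual cell line.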
For test [3], the system named is OVCAR-3. The test is described as follows: Growth inhibitory concentration against human ovarian OVCAR-3 cancer cell line. The class given is functional. An outline of the steps:
as §1

A short description of test [4]: Growth inhibitory concentration against human cancer cell line. Particulars: Cancer cell lines. The class given is functional. The procedure, abridged: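 NCI human cancer cell line antiproliferative screen, tested over 10^-4 to 10^-8 M. GI50 is the concentration giving 50% growth inhibition of each cell line. The mean graph midpoint is the average GI50 across all lines tested, with values outside the range set to 10^-8 or 10^-4 M.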

The test system of test [5] is SN12C. The test is described as follows: Growth inhibitory concentration against human renal SN12C cancer cell line. The test is classed as functional. The procedure, abridged:
as §1

The test system of a further test is HOP-62. Description: Growth inhibitory concentration against human lung cancer HOP-62 cell line. The test is classed as functional. An outline of the steps: as §3
Test [6] has as its system MDA-MB-435. Description: Growth inhibitory concentration against human breast MDA-MB-435 cancer cell line. The test is classed as functional. The procedure, abridged: as §1
Test [7] relates to SF-539. The test is described as follows: Growth inhibitory concentration against human CNS SF-539 cancer cell line. The class given is functional. The procedure, abridged:
as §1

The next test relates to MDA-MB-231. The test is described as follows: Inhibitory concentration against growth of MDA-MB-231 cancer cell line. The test is classed as functional, cell-based. Particulars: Homo sapiens. An outline of the steps: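 MDA-MB-231 cells in DMEM/F12 (1:1) with 10% FBS, seeded at 1000 cells/well and attached overnight. Cells were exposed to compound for 48 h. Proliferation was read by BrdU-incorporation colorimetric ELISA or by cell counting, in triplicate, with experiments repeated at least twice.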

Test [8] deals with DU-145. The test is described as follows: Growth inhibitory concentration required against human prostate DU-145 cancer cell line. The class given is functional. The procedure, abridged:
as §3

Test [9] relates to MDA-MB-435. The test is described as follows: Growth inhibitory concentration required against human breast MDA-MB-435 cancer cell line. The test is classed as functional. An outline of the steps: as §3
The test system of test [10] is HUVEC. The test is described as follows: Inhibitory concentration required against growth of HUVEC […] cell line. Particulars: Homo sapiens. The test is classed as functional, cell-based. The procedure, abridged: (§4)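 HUVEC, used up to five passages in EGM with bovine brain extract and antibiotic-antimycotic, seeded at 3000 cells/well and attached overnight. Cells were exposed to compound for 48 h. Proliferation was read by BrdU-incorporation colorimetric ELISA or by cell counting, in triplicate, with experiments repeated at least twice.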

Test [11] can be described thus: Average concentration required for 50% growth inhibition of human cancer cell line (tested). Particulars: Cancer cell lines. The test is classed as functional. The procedure, abridged:
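Mean graph midpoint: average of the individual cell line GI50 values across all cancer lines screened over 10^-4 to 10^-8 M. GI50 values falling outside this range were set to 10^-8 M (below) or 10^-4 M (above).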

In test [12] the test system is SN12C. Description: Growth inhibitory concentration required for against human renal SN12C cancer cell line. The test is classed as functional. The procedure, abridged: as §3
Test [13] deals with UACC-62. Description: Growth inhibitory concentration required against human melanoma UACC-62 cancer cell line. The test is classed as functional. An outline of the steps: as §3
A further test deals with Tubulin (Bos taurus, UniProt Q6B856+Q862L2+Q862F3). The test is described as follows: Inhibitory concentration against bovine tubulin polymerization. The class given is functional. The procedure, abridged: as §2
Test [14] deals with OVCAR-3. Description: Growth inhibitory concentration required against human ovarian OVCAR-3 cancer cell line. The class given is functional. An outline of the steps:
as §3

Test [15] relates to SF-539. Description: Growth inhibitory concentration required against human CNS SF-539 cancer cell line. The test is classed as functional. An outline of the steps:
as §3

The subject of test [16] is HUVEC. Description: Inhibitory concentration against growth of HUVEC […] cell line. The test is classed as functional, cell-based. Particulars: Homo sapiens. An outline of the steps:
as §4

Sequence of Tubulin beta chain (Q6B856 whole entry): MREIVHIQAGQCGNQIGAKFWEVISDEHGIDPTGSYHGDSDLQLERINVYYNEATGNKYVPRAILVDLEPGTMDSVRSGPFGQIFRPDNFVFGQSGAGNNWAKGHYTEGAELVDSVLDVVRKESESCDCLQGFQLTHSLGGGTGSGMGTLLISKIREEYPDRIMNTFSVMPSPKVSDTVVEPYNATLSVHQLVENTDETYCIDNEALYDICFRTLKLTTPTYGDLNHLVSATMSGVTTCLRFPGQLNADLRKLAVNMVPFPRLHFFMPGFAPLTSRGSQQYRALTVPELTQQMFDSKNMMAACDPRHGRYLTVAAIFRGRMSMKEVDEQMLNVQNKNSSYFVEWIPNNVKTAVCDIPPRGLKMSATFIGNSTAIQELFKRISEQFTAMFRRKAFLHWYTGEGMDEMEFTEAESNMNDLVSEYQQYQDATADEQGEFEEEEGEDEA

By GI50 is commonly meant the concentration that inhibits growth by half. A higher GI50 goes with less potent growth inhibition. Usually IC50 stands for the concentration at which inhibition is half-maximal. Higher therefore signals lower potency. For the compound `COc1cc2c(cc1O)CC[C@@H]1[C@@H]2CC[C@]2(C)[C@@H](O)CC[C@@H]12` [2-METHOXYESTRADIOL], the concentration for 50% growth inhibition (GI50) in the test with UACC-62 [1] turned out to be 0.36 µM; with DU-145 [2], 1.8 µM; in the test with HCT-116, 0.47 µM; with OVCAR-3 [3] it was 0.21 µM; in test [4] it was 1.3 µM; in the test on SN12C [5] it was 0.95 µM. The GI50 in the test on HOP-62 is 0.7 µM; in the test on MDA-MB-435 [6] it was 0.08 µM; in the test on SF-539 [7], 0.32 µM. The same compound registered a half-maximal inhibitory concentration (IC50) against Tubulin beta chain of 5.3 µM.

For `C=CCc1cc2c(cc1O)CC[C@@H]1[C@@H]2CC[C@]2(C)[C@@H](O)CC[C@@H]12`, the IC50 is 33.4 µM in the test with MDA-MB-231, 8.51 µM in the test with HUVEC [10] and greater than 40 µM on Tubulin. Moreover, the 50% growth inhibitory concentration (GI50) was 24 µM with DU-145 [8]; 15.1 µM in the test on MDA-MB-435 [9]; 18.2 µM in test [11]; 14.1 µM in the test with HCT-116; 18.2 µM with SN12C [12]; 13.2 µM in the test with UACC-62 [13]. The 50% growth inhibitory concentration (GI50) was determined as 13.8 µM in the test on HOP-62, 21.9 µM in the test with OVCAR-3 [14] and 21.9 µM in the test on SF-539 [15].

Turning to `C[C@]12CC[C@@H]3c4ccc(O)cc4CCC3[C@@H]1CCC2(F)F` (single isomer, unassigned), the IC50 in the test with MDA-MB-231 is 54.4 µM; in the test on HUVEC [10], 6.6 µM; against Tubulin, greater than 40 µM. The concentration for 50% growth inhibition (GI50) was found to be 16.6 µM in the test with DU-145 [8]; 15.8 µM in the test with MDA-MB-435 [9]; 16.6 µM in test [11]; 14.5 µM in the test with HCT-116; 18.6 µM in the test on SN12C [12]; 14.1 µM in the test with UACC-62 [13]. The values for the GI50 in the test on HOP-62, in the test with OVCAR-3 [14] and in the test with SF-539 [15] were 19.5 µM, 11 µM and 17.4 µM, respectively.

Regarding `C[C@]12CC[C@@H]3c4cc(CO)c(O)cc4CC[C@H]3[C@@H]1CC[C@@H]2O`, the IC50 in the test with MDA-MB-231 was 99.2 µM; in the test on HUVEC [10], 7.73 µM; against Tubulin, greater than 40 µM. Moreover, the concentration for 50% growth inhibition (GI50) in the test with DU-145 [8] was determined as 70.8 µM; in the test with MDA-MB-435 [9], 24 µM; in [11], 34.7 µM; in the test with HCT-116 it was 74.1 µM; with SN12C [12] it was 63.1 µM; in the test on UACC-62 [13] it was 23.4 µM. In addition, the results for the GI50 with HOP-62, in the test with OVCAR-3 [14] and in the test with SF-539 [15] were 72.4 µM, 31.6 µM and 38 µM, respectively.

As to `C/C=C/c1cc2c(cc1O)CC[C@@H]1[C@@H]2CC[C@]2(C)[C@@H](O)CC[C@@H]12`, the values for the half-maximal inhibitory concentration (IC50) with MDA-MB-231 and with HUVEC [16] were 0.65 µM and 0.59 µM, respectively.

With `CC(=O)Oc1cc2c(cc1C(C)(F)F)[C@H]1CC[C@]3(C)[C@@H](OC(C)=O)CC[C@H]3[C@@H]1CC2`, the figures for the IC50 with MDA-MB-231, in the test on HUVEC [10] and against Tubulin were 95.9 µM, 32.3 µM and greater than 40 µM, respectively. The GI50 amounted to 13.8 µM in the test with DU-145 [8]; 20.9 µM with MDA-MB-435 [9]; 11.7 µM in test [11]; 10.7 µM in the test on HCT-116; 27.5 µM in the test with SN12C [12]; 12.3 µM in the test with UACC-62 [13]. In addition, the GI50 came to 31.6 µM with HOP-62, 1.9 µM in the test with OVCAR-3 [14] and 20 µM in the test with SF-539 [15].
